Hits are enriched below; roughly 0.83% of the tested compounds scored in any of these assays.
RGS7-Gao: human RGS7-Galphao interaction regulation; P09471; Multiplexed bead flow cytometry, RGS7-Galphao binding; actives lie on both sides; binding response (% of control), % at 10 µM; hit rate 0.35% among 220,000; AID 1439; in the data active = binding response below about 49% or above about 150%; inconclusive = no clear call, values can overlap the other calls; inactive = in between;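 note: fluorescent Galphao held in activated GDP-AlF4 state binding bead-coupled RGS7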
ABCG2 block: inhibitors of human ABCG2 transporter, ABCB1 counter-screen; inhibition, % at 6.6 µM; IgMXP3 cells, JC-1 efflux, flow cytometry; Q9UNQ0; AID 1325; hit rate 0.1% among 190,000;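 active = inhibition above 80%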;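 note: 0% = DMSO and 100% = nicardipine control wells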
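Read-out basis: Efflux inhibition in percent versus controls | Test system: ABCG2 IgMXP3 and barcoded ABCB1 CCRF-Adr cell mix | Quantity: 3 million cells/mL in well | Schedule: 10 min at 25 °C | Control set: Nicardipine as high control, DMSO as low control | Reagent: JC-1 as fluorescent efflux pump substrate | Signal: Flow cytometry of retained JC-1 fluorescence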
ABCB1 inh: human ABCB1 inhibition, ABCG2 as counter-screen. hit rate 0.067% among 190,000. P08183. inhibition, % at 6.6 µM. CCRF-Adr cells, JC-1 efflux, flow cytometry; in the data active = inhibition above about 40%;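 note: 0% = vehicle and 100% = reference inhibitor; higher value means more JC-1 retained so stronger ABCB1 efflux block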
Target sequence (P08183 whole entry, looked up): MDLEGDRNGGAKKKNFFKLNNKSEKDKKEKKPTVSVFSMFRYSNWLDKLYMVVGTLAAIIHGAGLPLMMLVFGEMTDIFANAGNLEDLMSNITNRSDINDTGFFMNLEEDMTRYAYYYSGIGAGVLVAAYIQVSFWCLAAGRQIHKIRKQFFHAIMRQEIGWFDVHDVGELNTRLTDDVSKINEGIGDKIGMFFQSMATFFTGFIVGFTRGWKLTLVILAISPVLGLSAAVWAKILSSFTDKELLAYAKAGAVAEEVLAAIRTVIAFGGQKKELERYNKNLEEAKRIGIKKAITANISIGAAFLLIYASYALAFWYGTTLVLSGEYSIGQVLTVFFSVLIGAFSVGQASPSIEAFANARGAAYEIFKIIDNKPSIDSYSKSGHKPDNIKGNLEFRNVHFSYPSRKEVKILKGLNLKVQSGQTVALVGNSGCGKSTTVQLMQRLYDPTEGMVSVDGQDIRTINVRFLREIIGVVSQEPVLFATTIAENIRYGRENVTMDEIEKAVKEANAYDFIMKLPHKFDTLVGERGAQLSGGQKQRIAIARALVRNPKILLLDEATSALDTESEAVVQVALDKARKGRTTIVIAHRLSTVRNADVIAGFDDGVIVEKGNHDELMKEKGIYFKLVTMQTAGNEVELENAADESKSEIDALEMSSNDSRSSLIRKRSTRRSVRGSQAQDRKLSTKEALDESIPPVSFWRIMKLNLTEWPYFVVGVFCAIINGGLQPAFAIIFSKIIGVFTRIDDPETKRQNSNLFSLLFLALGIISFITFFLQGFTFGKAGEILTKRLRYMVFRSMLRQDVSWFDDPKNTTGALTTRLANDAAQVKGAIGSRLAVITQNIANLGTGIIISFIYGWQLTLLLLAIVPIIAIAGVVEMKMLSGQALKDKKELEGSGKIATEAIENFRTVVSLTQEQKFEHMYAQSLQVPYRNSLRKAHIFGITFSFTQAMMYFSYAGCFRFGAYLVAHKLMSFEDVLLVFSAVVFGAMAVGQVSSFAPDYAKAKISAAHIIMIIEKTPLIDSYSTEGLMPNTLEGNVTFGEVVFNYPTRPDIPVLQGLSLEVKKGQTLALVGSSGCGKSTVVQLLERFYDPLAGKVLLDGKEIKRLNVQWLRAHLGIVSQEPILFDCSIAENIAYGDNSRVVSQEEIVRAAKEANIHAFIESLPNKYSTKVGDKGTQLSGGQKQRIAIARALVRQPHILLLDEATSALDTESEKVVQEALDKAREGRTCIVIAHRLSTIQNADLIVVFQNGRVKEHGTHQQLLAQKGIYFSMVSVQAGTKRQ
RGS8-Gao: regulators of human RGS8-Galphao interaction; multiplexed bead flow cytometry, RGS8-Galphao binding; actives lie on both sides; response (percent of control binding), % at 10 µM; hit rate 0.34% among 220,000; P09471; in the data active = response below about 60% or above about 140%; inactive = in between;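 note: Galphao activated as the GDP aluminium fluoride complex binding bead-coupled RGS8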
RGS16-Gao: regulators of human RGS16-Galphao interaction | O15492+P09471 | bead-based flow cytometry RGS16-Galphao binding, fluorescence; actives lie on both sides | binding response (% of control), % at 10 µM | hit rate 0.38% among 220,000 | AID 1441;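 note: Galphao activated by GDP with aluminum fluoride before binding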
RGS4-Gao reg: modulates binding of RGS4 to human Galphao | P09471 | Multiplexed bead flow cytometry; actives lie on both sides | binding response (% of control), % at 10 µM | hit rate 0.33% among 220,000; in the data active = binding response below about 49% or above about 150%; inactive = in between;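 note: fluorescent Galphao activated with aluminum fluoride binding bead-coupled RGS4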
RGS-Gao: regulators of human RGS4-Galphao interaction | shares compounds with RGS16-Gao | multiplexed bead flow cytometry, RGS–Galpha-o binding | AID 1504 | hit rate 99% among 1,600 | RGS4–Galpha-o binding response, % at 10 µM;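 note: fluorescently labeled Galpha-o bound to GDP with aluminium fluoride binding biotinylated RGS beads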
Biotin-avidin: biotin-avidin bead binding disruption counter-screen. shares compounds with RGS16-Gao. streptavidin beads, fluorescein-biotin binding, flow cytometry. inhibition, % at 10 µM. 1,700 tested, under 10 active. AID 1783;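 active = inhibition above 50%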;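 note: median green fluorescence of gated singlet beads compared with DMSO control wells; 0% = DMSO wells and 100% = complete loss of bead fluorescence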
RGS8-Gao confirm: confirmation of regulators of human RGS8-Galphao interaction; binding response (% of control), % at 10 µM; hit rate 3% among 1,700; shares compounds with RGS16-Gao; bead-based flow cytometry RGS8-Galphao binding, fluorescence; actives lie on both sides; in the data active = binding response below about 72% or above about 130%; inactive = in between;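 note: Galphao activated as GDP AlF4 complex before binding bead RGS8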
RGS7-Gao confirm: confirmation of regulators of human RGS7-Galphao interaction. response (percent of control binding), % at 10 µM. bead-based flow cytometry RGS7-Galphao binding; actives lie on both sides. shares compounds with RGS16-Gao. AID 1837. hit rate 7.8% among 1,700; in the data active = response below about 75% or above about 130%; inactive = in between;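 note: fluorescent Galphao activated with GDP and aluminum fluoride binding bead-coupled RGS7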
RGS16-Gao conf: confirmation of regulators of human RGS16-Galphao interaction. shares compounds with RGS16-Gao. bead-based flow cytometry, RGS16-Galphao binding; actives lie on both sides. response (% of control binding), % at 10 µM. hit rate 4% among 1,700. AID 1838; in the data active = response below about 74% or above about 130%; inactive = in between;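 note: Galphao activated as the GDP aluminium fluoride complex binding bead-coupled RGS16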
RGS4-Gao confirm: RGS4-Galphao interaction regulation, single point confirmation; shares compounds with RGS16-Gao; RGS4-Galphao binding, multiplexed bead flow cytometry; actives lie on both sides; binding response (% of control), % at 10 µM; hit rate 4% among 1,700; in the data active = binding response below about 74% or above about 130%; inactive = in between
RGS19-Gao conf: confirmation of regulators of human RGS19-Galphao interaction; shares compounds with RGS16-Gao; bead-based flow cytometry RGS19-Galphao binding; actives lie on both sides; response (percent of control binding), % at 10 µM; hit rate 5% among 1,700; AID 1841; in the data active = response below about 50% or above about 160%; inactive = in between;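 note: 100% = no compound control and 0% = blank background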
The depositor's hits bear a star; [ ] = another dose, or the depositor's remark. Unless noted, the rule behind the calls is not given here.

How did CC(C)(C)c1cc(C(=O)N/N=C/c2ccco2)n[nH]1 do in these assays?
RGS7-Gao: 115; RGS8-Gao: 136; RGS16-Gao: 279*[activator]; RGS4-Gao reg: 114; RGS-Gao: 114*; Biotin-avidin: 0; RGS8-Gao confirm: 95; RGS7-Gao confirm: 91; RGS16-Gao conf: 94; RGS4-Gao confirm: 94; RGS19-Gao conf: 87

What do the screens show for `c1ccc(Nc2c3c(nc4ncnn24)CCC3)cc1`?
ABCG2 block: 3; ABCB1 inh: 0; Biotin-avidin: 0; RGS8-Gao confirm: 95; RGS7-Gao confirm: 56*; RGS16-Gao conf: 76; RGS4-Gao confirm: 72*; RGS19-Gao conf: 62

Results for CN1C(=O)/C(=C/c2ccccc2OCc2cccc(F)c2)N(C)C1=S ?
ABCG2 block: 18; ABCB1 inh: 0; Biotin-avidin: 2; RGS8-Gao confirm: 100; RGS7-Gao confirm: 99; RGS16-Gao conf: 101; RGS4-Gao confirm: 99; RGS19-Gao conf: 97

Results for CCOCC(=O)Nc1cc(C(=O)OC)cc(C(=O)OC)c1 ?
RGS7-Gao: 104; ABCG2 block: 10; ABCB1 inh: 1; RGS8-Gao: 128; RGS16-Gao: 203*[activator]; RGS4-Gao reg: 110; RGS-Gao: 110*; Biotin-avidin: 0; RGS8-Gao confirm: 107; RGS7-Gao confirm: 102; RGS16-Gao conf: 111; RGS4-Gao confirm: 102; RGS19-Gao conf: 108

Results for CC(C(=O)c1c[nH]c(C(N)=O)c1)c1ncc(C(F)(F)F)cc1Cl (stereo not given) ?
RGS7-Gao: 51; ABCG2 block: 0; ABCB1 inh: 0; RGS8-Gao: 58*; RGS16-Gao: 49; RGS4-Gao reg: 53; RGS-Gao: 53*; Biotin-avidin: -2; RGS8-Gao confirm: 100; RGS7-Gao confirm: 101; RGS16-Gao conf: 101; RGS4-Gao confirm: 101; RGS19-Gao conf: 96

What do the screens show for `Cc1c(C(c2cccs2)c2c(C)n(C)n(-c3ccccc3)c2=O)c(=O)n(-c2ccccc2)n1C`?
RGS7-Gao: inconclusive; RGS8-Gao: 103; RGS16-Gao: 101; RGS4-Gao reg: 98

What do the screens show for `Cc1ccc(CS(=O)(=O)Cc2ccc(C(=O)NCc3cccs3)o2)cc1`?
RGS7-Gao: 90; ABCG2 block: 10; ABCB1 inh: 0; RGS8-Gao: 99; RGS16-Gao: 98; RGS4-Gao reg: 99

What do the screens show for `COCCNC(=O)c1ccc(C(=O)NCCOC)s1`?
ABCG2 block: 1; ABCB1 inh: 0; RGS4-Gao reg: 233*[activator]; Biotin-avidin: 3; RGS8-Gao confirm: 100; RGS7-Gao confirm: 98; RGS16-Gao conf: 99; RGS4-Gao confirm: 99; RGS19-Gao conf: 90

What do the screens show for `COc1ccccc1NC(=O)COn1nnc2ccc(S(=O)(=O)N3CCOCC3)cc21`?
RGS7-Gao: 105; ABCG2 block: -1; ABCB1 inh: -1; RGS8-Gao: 100; RGS16-Gao: 100; RGS4-Gao reg: 99

Results for O=C1C(=O)c2ccc(-c3ccccc3)cc2-c2ccccc21 ?
RGS7-Gao: 112; ABCG2 block: 4; ABCB1 inh: 0; RGS8-Gao: 134; RGS16-Gao: 259*[activator]; RGS4-Gao reg: 116; RGS-Gao: 116*; Biotin-avidin: -1; RGS8-Gao confirm: 94; RGS7-Gao confirm: 96; RGS16-Gao conf: 92; RGS4-Gao confirm: 94; RGS19-Gao conf: 62

Results for O=C(N/N=C1/CC2C=CCC12)c1ccco1 (stereo not given) ?
RGS7-Gao: 104; ABCG2 block: -1; ABCB1 inh: 0; RGS8-Gao: 98; RGS16-Gao: 95; RGS4-Gao reg: 100

Results for Cc1nn(C)c(C(=O)N/N=C/c2ccc(Br)cc2)c1Cl ?
RGS7-Gao: 40*; ABCG2 block: 14; ABCB1 inh: 0; RGS8-Gao: 58*; RGS16-Gao: 41; RGS4-Gao reg: 46*; Biotin-avidin: 2; RGS8-Gao confirm: 100; RGS7-Gao confirm: 104; RGS16-Gao conf: 101; RGS4-Gao confirm: 101; RGS19-Gao conf: 100

Results for c1ccc2c(C3=NNC(=NC4CCCCC4)SC3)c[nH]c2c1 ?
RGS7-Gao: 95; ABCG2 block: -5; ABCB1 inh: 0; RGS8-Gao: 79; RGS16-Gao: 5.2*; RGS4-Gao reg: 96; RGS-Gao: 96*; Biotin-avidin: 0; RGS8-Gao confirm: 102; RGS7-Gao confirm: 101; RGS16-Gao conf: 103; RGS4-Gao confirm: 105; RGS19-Gao conf: 97

What do the screens show for `CC(=O)c1cn(CC(=O)Nc2c(C)cccc2C)c2ccccc12`?
RGS7-Gao: 98; ABCG2 block: 1; ABCB1 inh: 0; RGS8-Gao: 101; RGS16-Gao: 98; RGS4-Gao reg: 96

What do the screens show for `COC(=O)CCC(=O)Nc1sc(C)c(C)c1C(N)=O`?
ABCG2 block: 3; ABCB1 inh: 0; Biotin-avidin: 0; RGS8-Gao confirm: 82; RGS7-Gao confirm: 73*; RGS16-Gao conf: 70*; RGS4-Gao confirm: 69*; RGS19-Gao conf: 44*

How did O=C(Nc1nnc(COc2ccc(Cl)cc2)s1)c1ccco1 do in these assays?
RGS7-Gao: 128; ABCG2 block: 2; ABCB1 inh: 0; RGS8-Gao: 83; RGS16-Gao: 67; RGS4-Gao reg: 94

Source: PubChem BioAssay
